Our source for the inhibition values is ChEMBL document CHEMBL1649418, “Pyrimidine derivatives as potent and selective A3 adenosine receptor antagonists” (J Med Chem, 2011).

Holding throughout (assay type): cell-based
The target in one test is Adenosine receptor A2a (Homo sapiens, UniProt P29274). Nature of the test: Displacement of [3H][…] from human adenosine A2A receptor expressed in human HeLa cells at 0.1 uM by liquid scintillation counting. The essentials: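 Nonspecific binding was defined with 50 μM NECA. Filters were washed four times with ice-cold buffer, then counted by scintillation. Ki (Cheng–Prusoff) is mean ± SEM, n=3; % displacement at 0.1 μM is n=2.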

Test [1] has as its target T1, Adenosine receptor A2b (Homo sapiens) (UniProt P29275).
T1 sequence (whole entry): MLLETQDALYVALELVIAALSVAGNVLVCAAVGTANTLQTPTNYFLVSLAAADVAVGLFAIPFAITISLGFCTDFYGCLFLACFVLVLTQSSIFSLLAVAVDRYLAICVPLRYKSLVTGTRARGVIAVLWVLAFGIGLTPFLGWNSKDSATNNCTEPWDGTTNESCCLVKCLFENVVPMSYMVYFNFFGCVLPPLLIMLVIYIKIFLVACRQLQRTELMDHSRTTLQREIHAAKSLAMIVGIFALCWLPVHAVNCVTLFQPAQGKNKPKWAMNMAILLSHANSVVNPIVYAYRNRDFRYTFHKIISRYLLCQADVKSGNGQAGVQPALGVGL
Nature of the test: Displacement of [3H]DPCPX from human adenosine A2B receptor expressed in HEK293 cells at 0.1 uM by liquid scintillation counting. The essentials: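 HEK-293 membranes (18 μg) were incubated with [3H]DPCPX (35 nM) at 25 °C for 30 min, with six concentrations from 0.1 nM to 1 μM. Nonspecific binding was defined with 400 μM NECA. Filters were washed six times with ice-cold buffer and counted by scintillation. Ki (Cheng–Prusoff) is mean ± SEM, n=3; % displacement at 0.1 μM is n=2.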
For orientation: Loss of bound radioactivity is the signal in a displacement assay; it reports binding, not function.

For test [2], the target named is T2, Adenosine receptor A1 (Homo sapiens) (UniProt P30542).
T2 sequence (whole entry): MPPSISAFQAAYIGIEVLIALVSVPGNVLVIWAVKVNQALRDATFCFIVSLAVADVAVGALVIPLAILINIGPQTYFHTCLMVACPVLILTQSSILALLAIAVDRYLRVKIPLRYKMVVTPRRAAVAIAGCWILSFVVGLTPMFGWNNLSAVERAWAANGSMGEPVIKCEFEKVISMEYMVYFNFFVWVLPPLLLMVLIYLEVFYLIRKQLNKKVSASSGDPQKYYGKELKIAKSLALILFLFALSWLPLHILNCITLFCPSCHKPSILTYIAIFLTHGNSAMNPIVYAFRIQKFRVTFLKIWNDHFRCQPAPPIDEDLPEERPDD
Description: Displacement of [3H]DPCPX from human adenosine A1 receptor expressed in CHO cells at 0.1 uM by liquid scintillation counting. In short, it runs like this:
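Transfected CHO cell membranes (15 μg) were incubated with [3H]DPCPX at 25 °C for 60 min, with six test concentrations from 0.1 nM to 1 μM. Nonspecific binding was defined with 10 μM R-PIA. Filters were washed four times with ice-cold buffer before scintillation counting. Ki (Cheng–Prusoff) is mean ± SEM, n=3; % displacement at 0.1 μM is n=2.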

Test [3] has as its target T3, Adenosine receptor A3 (Homo sapiens) (UniProt P0DMS8).
T3 sequence (whole entry): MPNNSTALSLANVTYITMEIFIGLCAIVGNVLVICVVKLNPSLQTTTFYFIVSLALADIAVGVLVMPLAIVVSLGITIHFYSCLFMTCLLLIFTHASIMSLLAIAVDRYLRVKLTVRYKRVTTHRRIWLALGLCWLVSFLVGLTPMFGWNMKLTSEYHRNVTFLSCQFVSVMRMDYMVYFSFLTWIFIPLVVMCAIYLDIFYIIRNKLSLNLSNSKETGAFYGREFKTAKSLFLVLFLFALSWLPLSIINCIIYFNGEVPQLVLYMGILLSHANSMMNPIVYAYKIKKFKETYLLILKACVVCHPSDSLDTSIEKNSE
Description: Displacement of [3H]NECA from human adenosine A3 receptor expressed in human HeLa cells at 0.1 uM by liquid scintillation counting. In short, it runs like this:
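HeLa membranes (90 μg) carrying hA3AR were incubated with [3H]NECA (30 nM) at 25 °C for 180 min, with six concentrations from 0.1 nM to 1 μM. Nonspecific binding was defined with 100 μM R-PIA. Filters were washed six times and counted by scintillation. Ki (Cheng–Prusoff) is mean ± SEM, n=3; % displacement at 0.1 μM is n=2.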

Sequence of Adenosine receptor A2a (P29274 whole entry): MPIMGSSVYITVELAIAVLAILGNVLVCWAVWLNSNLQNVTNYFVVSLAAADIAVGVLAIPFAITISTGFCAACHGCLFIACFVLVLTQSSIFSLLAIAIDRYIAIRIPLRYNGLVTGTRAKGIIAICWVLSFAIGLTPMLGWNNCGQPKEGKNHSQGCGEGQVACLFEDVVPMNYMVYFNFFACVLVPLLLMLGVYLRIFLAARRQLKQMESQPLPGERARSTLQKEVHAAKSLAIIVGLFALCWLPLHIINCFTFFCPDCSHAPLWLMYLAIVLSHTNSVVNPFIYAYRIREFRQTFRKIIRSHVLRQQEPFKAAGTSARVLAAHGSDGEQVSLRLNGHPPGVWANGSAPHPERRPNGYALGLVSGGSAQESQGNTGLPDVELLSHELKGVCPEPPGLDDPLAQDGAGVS

Broadly, the inhibition is the relative decrease from the control value, in per cent. A high value points to a strong effect. `CC(=O)Nc1nc(-c2ccco2)cc(-c2ccco2)n1`: the inhibition on Adenosine receptor A2a came out at 19%; in test [1], 11%; in test [2] it was 1%; in test [3], 9%.
In the same order, the values of `CC(=O)Nc1nc(-c2ccccc2F)cc(-c2ccccc2F)n1` are 12%, 10%, 8% and 15%.
Take `CCC(=O)Nc1nc(-c2cccs2)cc(-c2cccs2)n1`: the inhibition on Adenosine receptor A2a came out at 25%; in test [1] it was 2%; in test [2], 24%; in test [3] it was 21%.
The corresponding values for `CCC(=O)Nc1cc(-c2ccc(C(F)(F)F)cc2)nc(-c2ccc(C(F)(F)F)cc2)n1` are 17%, 8%, 3% and 12%.
Take `CC(=O)Nc1nc(-c2ccc(C(C)=O)cc2)cc(-c2ccc(C(C)=O)cc2)n1`: the inhibition at Adenosine receptor A2a came to 8%; in test [1], 14%; in test [2] it was 7%; in test [3] it was 2%.
In the case of `CC(=O)Nc1nc(-c2ccoc2)cc(-c2ccoc2)n1`, the inhibition (at Adenosine receptor A2a; in test [1]; in test [2]; in test [3]) was 1% throughout.
With `CCCC(=O)Nc1nc(/C=C/c2ccccc2)cc(/C=C/c2ccccc2)n1`, the inhibition on Adenosine receptor A2a was 3%; in test [1] it was 2%; in test [2], 1%; in test [3], 12%.
As to `CCC(=O)Nc1nc(-c2ccoc2)cc(-c2ccoc2)n1`, the inhibition is 2% on Adenosine receptor A2a, 11% in test [1], 3% in test [2] and 16% in test [3].
In the same order, the values of `CCCC(=O)Nc1cc(-c2ccc(SC)cc2)nc(-c2ccc(SC)cc2)n1` are 2%, 1%, 3% and 12%.
The corresponding values for `CCCC(=O)Nc1nc(-c2ccc(C(C)=O)cc2)cc(-c2ccc(C(C)=O)cc2)n1` are 14%, 2%, 7% and 22%.
`COc1ccccc1-c1cc(-c2ccccc2OC)nc(NC(C)=O)n1`: the inhibition at Adenosine receptor A2a amounted to 10%; in test [1] it was 1%; in test [2], 4%; in test [3], 2%.
Consider `CCCC(=O)Nc1nc(-c2ccco2)cc(-c2ccco2)n1`, for which the inhibition was 23% on Adenosine receptor A2a, 15% in test [1], 17% in test [2] and 1% in test [3].
`CCCC(=O)Nc1nc(-c2ccc(OC)cc2)cc(-c2ccc(OC)cc2)n1`: the inhibition at Adenosine receptor A2a was determined as 24%; in test [1], 9%; in test [2], 2%; in test [3], 15%.
In the same order, the values of `CCCC(=O)Nc1nc(-c2ccc(C(F)(F)F)cc2)cc(-c2ccc(C(F)(F)F)cc2)n1` are 2%, 13%, 1% and 2%.
The corresponding values for `CSc1ccc(-c2cc(-c3ccc(SC)cc3)nc(NC(C)=O)n2)cc1` are 1%, 2%, 1% and 14%.
The corresponding values for `CCC(=O)Nc1nc(-c2ccc(F)cc2)cc(-c2ccc(F)cc2)n1` are 3%, 1%, 14% and 22%.
Take `CCC(=O)Nc1nc(-c2ccc(OC)cc2OC)cc(-c2ccc(OC)cc2OC)n1`: the inhibition on Adenosine receptor A2a is 14%; in test [1], 3%; in test [2] it was 3%; in test [3], 17%.
Take `CCCC(=O)Nc1nc(-c2ccc(Cl)cc2)cc(-c2ccc(Cl)cc2)n1`: the inhibition on Adenosine receptor A2a was 3%; in test [1] it was 1%; in test [2] it was 1%; in test [3], 17%.
As to `CC(=O)Nc1nc(-c2ccc(C(F)(F)F)cc2)cc(-c2ccc(C(F)(F)F)cc2)n1`, the inhibition on Adenosine receptor A2a was found to be 1%; in test [1] it was 2%; in test [2] it was 2%; in test [3], 10%.
Turning to `CCCC(=O)Nc1nc(-c2ccoc2)cc(-c2ccoc2)n1`, the inhibition on Adenosine receptor A2a was 17%; in test [1], 0%; in test [2], 11%; in test [3], 21%.
For `CC(=O)Nc1nc(-c2ccc(F)cc2)cc(-c2ccc(F)cc2)n1`, the inhibition at Adenosine receptor A2a is 2%; in test [1] it was 1%; in test [2], 2%; in test [3], 8%.
With `CCC(=O)Nc1nc(-c2ccc(C(F)(F)F)cc2)cc(-c2ccc(C(F)(F)F)cc2)n1`, the inhibition at Adenosine receptor A2a was 12%; in test [1], 9%; in test [2], 2%; in test [3], 2%.
In the case of `CCCC(=O)Nc1cc(-c2ccc(C(F)(F)F)cc2)nc(-c2ccc(C(F)(F)F)cc2)n1`, the inhibition worked out at 1% on Adenosine receptor A2a, 6% in test [1], 3% in test [2] and 12% in test [3].
In the same order, the values of `CCCC(=O)Nc1nc(-c2ccc(OC)cc2OC)cc(-c2ccc(OC)cc2OC)n1` are 16%, 15%, 14% and 1%.
On to `CC(=O)Nc1nc(/C=C/c2ccccc2)cc(/C=C/c2ccccc2)n1`, for which the inhibition stood at 15% on Adenosine receptor A2a, 1% in test [1], 1% in test [2] and 4% in test [3].
For the compound `CC(=O)Nc1nc(-c2cccs2)cc(-c2cccs2)n1`, the inhibition on Adenosine receptor A2a was found to be 5%; in test [1], 3%; in test [2] it was 2%; in test [3], 21%.
With `COc1ccc(-c2cc(-c3ccc(OC)cc3OC)nc(NC(C)=O)n2)c(OC)c1`, the inhibition on Adenosine receptor A2a came out at 2%; in test [1], 1%; in test [2], 1%; in test [3], 9%.
In the case of `CCCC(=O)Nc1nc(-c2ccccc2OC)cc(-c2ccccc2OC)n1`, the inhibition was 11% at Adenosine receptor A2a, 1% in test [1], 13% in test [2] and 18% in test [3].
In the same order, the values of `CCC(=O)Nc1nc(-c2ccc(OC)cc2)cc(-c2ccc(OC)cc2)n1` are 1%, 8%, 2% and 13%.
On to `CCCC(=O)Nc1nc(-c2ccc(F)cc2)cc(-c2ccc(F)cc2)n1`, for which the inhibition at Adenosine receptor A2a worked out at 5%; in test [1], 2%; in test [2], 18%; in test [3] it was 27%.
In the same order, the values of `CC(=O)Nc1nc(-c2ccc(Cl)cc2)cc(-c2ccc(Cl)cc2)n1` are 2%, 1%, 2% and 1%.
With `CCC(=O)Nc1nc(-c2ccc(Cl)cc2)cc(-c2ccc(Cl)cc2)n1`, the inhibition was 11% at Adenosine receptor A2a, 2% in test [1], 1% in test [2] and 14% in test [3].
